Among the data in ChEMBL document CHEMBL1933052, “Synthesis and anti-protozoal activity of novel dihydropyrrolo[3,4-d][1,2,3]triazoles” (Eur J Med Chem, 2012) are IC50 values, retold here.

Structures are written as SMILES. ≈ marks a conversion by molar mass, not a printed value. A value given as a limit tells only on which side of the number the result lay.

Experiment [1] has as its system Trypanosoma brucei rhodesiense. Kind of experiment: Trypanocidal activity against Trypanosoma brucei rhodesiense STIB 900 bloodstream forms after 72 hrs by resazurin assay. The experiment is classed as functional, organism-based. To be noted: STIB 900, 72 h. The essentials:
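Bloodstream forms, 10^4/well, in MEM with 25 mM HEPES, extra glucose, non-essential amino acids, 0.2 mM 2-mercaptoethanol, 1 mM pyruvate, 15% heat-inactivated horse serum; seven 3-fold dilutions 90 to 0.123 µg/mL; 37 °C, 5% CO2, 72 h; resazurin 2–4 h more; fluorescence ex 536/em 588 nm; melarsoprol standard.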

Another experiment concerns Trypanosoma cruzi. The experiment is described as follows: Trypanocidal activity against trypomastigote Trypanosoma cruzi Tulahuen C2C4 infected in L6 cells after 96 hrs by beta-galactosidase reporter gene assay. Conditions: Tulahuen C2C4, L6, 96 h. The experiment is classed as functional, organism-based.
The subject of the next experiment is Leishmania donovani. The experiment is described as follows: Leishmanicidal activity against Leishmania donovani MHOM/ET/67/L82 amastigote forms after 72 hrs by resazurin assay. The experiment is classed as functional, organism-based. To be noted: MHOM/ET/67/L82, 72 h.
The next experiment relates to Plasmodium falciparum. The experiment is described as follows: Antimalarial activity against chloquine- and pyrimethamine-resistant Plasmodium falciparum K1 erythrocytic stage assessed as inhibition of [3H]hypoxanthine incorporation after 48 hrs by liquid scintillation counting. In kind it is functional, organism-based. The essentials: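 Erythrocytic-stage cultures in hypoxanthine-free RPMI 1640 with 5% Albumax, exposed to serial drug dilutions at 37 °C under reduced oxygen for 48 h. 0.5 μCi [3H]-hypoxanthine per well was then added for a further 24 h. Cells were harvested onto glass-fibre filters and counted as CPM, expressed as % of untreated controls. IC50 was read from dose–response curves. Chloroquine was the reference.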

The subject of another experiment is L6. Kind of experiment: Cytotoxicity against rat L6 cells after 72 hrs by resazurin assay. The experiment is classed as cell-based. To be noted: L6, 72 h. The procedure, abridged:
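L6 rat skeletal myoblasts, 4×10^4 cells/well in RPMI 1640 with 10% FBS and L-glutamine; seven 3-fold serial dilutions, 90 to 0.123 µg/mL; 72 h; microscopic check of controls and sterility; resazurin added, 2 h further; fluorescence read at ex 536/em 588 nm.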

For the compound `O=C1[C@H]2N=NN(Cc3nc(-c4ccccc4)no3)[C@H]2C(=O)N1c1ccccc1`, the half-maximal inhibitory concentration (IC50) in experiment [1] came out at 7 mg/L (≈ 18.7 µM); in the experiment on Trypanosoma cruzi it was 46.1 mg/L (≈ 123 µM); with Leishmania donovani, 1.6 mg/L (≈ 4.27 µM); in the experiment on Plasmodium falciparum, 22.6 mg/L (≈ 60.4 µM); in the experiment with L6, 47.3 mg/L (≈ 126 µM).

Take `O=C1[C@H]2N=NN(Cc3nc(-c4ccc(Cl)cc4)no3)[C@H]2C(=O)N1c1ccccc1`: the half-maximal inhibitory concentration (IC50) was determined as 17.2 mg/L (≈ 42.1 µM) in experiment [1]; 49 mg/L (≈ 120 µM) with Trypanosoma cruzi; 3.2 mg/L (≈ 7.83 µM) in the experiment with Leishmania donovani; 24.9 mg/L (≈ 60.9 µM) in the experiment on Plasmodium falciparum; 49.5 mg/L (≈ 121 µM) in the experiment with L6.

For the compound `O=C1[C@H]2N=NN(Cc3nc(-c4ccc(Br)cc4)no3)[C@H]2C(=O)N1c1ccccc1`, the half-inhibitory concentration (IC50) was 18.2 mg/L (≈ 40.2 µM) in experiment [1]; 54.9 mg/L (≈ 121 µM) with Trypanosoma cruzi; 3.5 mg/L (≈ 7.72 µM) in the experiment with Leishmania donovani; 26.9 mg/L (≈ 59.3 µM) in the experiment with Plasmodium falciparum; 58.6 mg/L (≈ 129 µM) in the experiment with L6.

In the case of `O=C1[C@H]2N=NN(Cc3nc(-c4ccc(F)cc4)no3)[C@H]2C(=O)N1c1ccccc1`, the IC50 in experiment [1] is 12.3 mg/L (≈ 31.3 µM); in the experiment with Trypanosoma cruzi, 62.4 mg/L (≈ 159 µM); in the experiment on Leishmania donovani, 4.1 mg/L (≈ 10.4 µM); with Plasmodium falciparum it was 23.6 mg/L (≈ 60.2 µM); in the experiment with L6, more than 100 mg/L.

In the case of `Cc1ccc(-c2noc(CN3N=N[C@@H]4C(=O)N(c5ccccc5)C(=O)[C@@H]43)n2)cc1`, the IC50 in experiment [1] came to 8.4 mg/L (≈ 21.6 µM); in the experiment on Trypanosoma cruzi, 38.9 mg/L (≈ 100 µM); in the experiment on Leishmania donovani, 2.2 mg/L (≈ 5.66 µM); in the experiment with Plasmodium falciparum, 13.2 mg/L (≈ 34 µM); with L6 it was 15.2 mg/L (≈ 39.1 µM).

Regarding `O=C1[C@H]2N=NN(Cc3nc(-c4ccc(I)cc4)no3)[C@H]2C(=O)N1c1ccccc1`, the concentration for half-maximal inhibition (IC50) in experiment [1] is 18.8 mg/L (≈ 37.6 µM); with Trypanosoma cruzi, 47.2 mg/L (≈ 94.4 µM); in the experiment with Leishmania donovani, 3.6 mg/L (≈ 7.2 µM); in the experiment on Plasmodium falciparum, 20.4 mg/L (≈ 40.8 µM); in the experiment with L6 it was 48.6 mg/L (≈ 97.2 µM).

Turning to `O=C1[C@H]2N=NN(Cc3nc(-c4ccc([N+](=O)[O-])cc4)no3)[C@H]2C(=O)N1c1ccccc1`, the IC50 in experiment [1] was 8 mg/L (≈ 19.1 µM); with Trypanosoma cruzi, 41.1 mg/L (≈ 98 µM); in the experiment with Leishmania donovani, 2 mg/L (≈ 4.77 µM); in the experiment with Plasmodium falciparum, 14.7 mg/L (≈ 35.1 µM); in the experiment with L6 it was more than 100 mg/L.

As for `COc1ccc(-c2noc(CN3N=N[C@@H]4C(=O)N(c5ccccc5)C(=O)[C@@H]43)n2)cc1`, the half-maximal inhibitory concentration (IC50) in experiment [1] is 16.9 mg/L (≈ 41.8 µM); in the experiment with Trypanosoma cruzi, 54 mg/L (≈ 134 µM); in the experiment on Leishmania donovani, 3.4 mg/L (≈ 8.41 µM); with Plasmodium falciparum it was 17 mg/L (≈ 42 µM); with L6, more than 100 mg/L.

For the compound `CSc1ccc(-c2noc(CN3N=N[C@@H]4C(=O)N(c5ccccc5)C(=O)[C@@H]43)n2)cc1`, the IC50 in experiment [1] is 16.3 mg/L (≈ 38.8 µM); with Trypanosoma cruzi, 48.5 mg/L (≈ 115 µM); with Leishmania donovani, 3.5 mg/L (≈ 8.32 µM); in the experiment on Plasmodium falciparum, 20.6 mg/L (≈ 49 µM); in the experiment with L6, more than 100 mg/L.

Turning to `O=C1[C@H]2N=NN(Cc3nc(-c4ccc(C(F)(F)F)cc4)no3)[C@H]2C(=O)N1c1ccccc1`, the concentration for half-maximal inhibition (IC50) came out at 13.9 mg/L (≈ 31.4 µM) in experiment [1]; 51.4 mg/L (≈ 116 µM) in the experiment on Trypanosoma cruzi; 3.7 mg/L (≈ 8.36 µM) with Leishmania donovani; 15 mg/L (≈ 33.9 µM) in the experiment with Plasmodium falciparum; 44.4 mg/L (≈ 100 µM) in the experiment on L6.

`CN(C)c1ccc(-c2noc(CN3N=N[C@@H]4C(=O)N(c5ccccc5)C(=O)[C@@H]43)n2)cc1`: the IC50 in experiment [1] was 13.1 mg/L (≈ 31.4 µM); with Trypanosoma cruzi, 36.6 mg/L (≈ 87.7 µM); with Leishmania donovani it was 4.5 mg/L (≈ 10.8 µM); in the experiment with Plasmodium falciparum it was 21 mg/L (≈ 50.3 µM); with L6, more than 100 mg/L.

In the experiment on Trypanosoma cruzi, `O=C(Cn1ccnc1[N+](=O)[O-])NCc1ccccc1` [BENZNIDAZOLE] showed a 50% inhibitory concentration (IC50) of 0.464 mg/L (≈ 1.78 µM).

`CCCCCCCCCCCCCCCCOP(=O)([O-])OCC[N+](C)(C)C` [MILTEFOSINE]: the concentration for half-maximal inhibition (IC50) with Leishmania donovani is 0.171 mg/L (≈ 0.42 µM).

In the experiment on L6, `COc1cc([C@@H]2c3cc4c(cc3[C@H](O)[C@H]3COC(=O)[C@H]23)OCO4)cc(OC)c1OC` [PODOFILOX] had an IC50 of 0.007 mg/L (≈ 0.0169 µM).
